Our source for the EC50 and Activity values is ChEMBL document CHEMBL1147243, “Antitumor agents. 228. five new agarofurans, Reissantins A-E, and cytotoxic principles from Reissantia buchananii” (2003).

SMILES strings stand for the structures. Values after ≈ are worked out from the molar mass of the structure shown. Active and inactive are the calls of the source. No cut-off for these calls is given here. Bounds are passed on as bounds.

For test [1], the system named is HCT-8. Nature of the test: Cytotoxicity against human HCT8 cells after 3 days by SRB assay. Format: functional. The conditions noted are these: HCT-8, 72 h, read-out: ED50 (the source's name). A digest of the protocol:
(§1)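 Tumour lines kept in RPMI-1640 with 25 mM HEPES, 0.25% sodium bicarbonate, 10% FBS and 100 µg/mL kanamycin. Freshly trypsinized cells were seeded at 1500-7500 per well with compound from DMSO-diluted stock. After 3 days, attached cells were fixed with cold 50% TCA, stained with 0.4% SRB, and the bound dye was solubilized and read at 562 nm. ED50 is the concentration giving 50% growth reduction.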
(In SRB staining, fixed cells bind dye roughly in proportion to their protein.)

In test [2] the test system is KB. Nature of the test: Cytotoxicity against human KB cells after 3 days by SRB assay. It is filed as functional. The settings on record: 72 h, read-out: ED50 (the source's name). A digest of the protocol:
as §1

A short description of test [3]: Cytotoxicity against human KBVIN cells after 3 days by SRB assay. It is filed as functional. The settings on record: 72 h, read-out: ED50 (the source's name). A digest of the protocol: (§2)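 Freshly trypsinized cells from T-25 stock cultures were seeded at 1500-7500 cells/well with compound added from DMSO-diluted stock. The medium was RPMI-1640 with 25 mM HEPES, 0.25% sodium bicarbonate, 10% FBS and 100 µg/mL kanamycin. After 3 days, attached cells were fixed with cold 50% TCA, stained with 0.4% SRB, and the bound dye solubilized and read at 562 nm. ED50 is the concentration giving 50% growth reduction.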

Test [4] in a line: Cytotoxicity against human U87MG cells after 3 days by SRB assay. The conditions noted are these: U-87 MG, 72 h, read-out: ED50 (the source's name). Format: functional, U-87MG ATCC. A digest of the protocol: as §2
Test [5] deals with PC-3. Nature of the test: Cytotoxicity against human PC3 cells after 3 days by SRB assay. It is filed as functional. The settings on record: PC-3, 72 h, read-out: ED50 (the source's name). A digest of the protocol: as §1
Test [6] has as its system 1A9. The test can be described thus: Cytotoxicity against human 1A9 cells after 3 days by SRB assay. The conditions noted are these: 1A9, 72 h, read-out: ED50 (the source's name). Format: functional. A digest of the protocol:
as §1

The subject of test [7] is 1A9/ptx-10. Nature of the test: Cytotoxicity against human 1A9/PTX10 cells after 3 days by SRB assay. It is filed as functional. The conditions noted are these: 1A9/ptx-10, 72 h, read-out: ED50 (the source's name). A digest of the protocol: as §1
For test [8], the system named is 1A9. Nature of the test: Cytotoxicity against human 1A9 cells after 6 days by SRB assay. Format: functional. The settings on record: 1A9, 144 h, read-out: ED50 (the source's name). A digest of the protocol: (§3)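 Cells were grown in RPMI-1640 supplemented with 25 mM HEPES, 0.25% sodium bicarbonate, 10% FBS and 100 µg/mL kanamycin. Freshly trypsinized cells were plated at 1500-7500 per well with compound from DMSO-diluted stock over a 6-day assay period. Cells were fixed with cold 50% TCA and stained with 0.4% SRB, and the solubilized dye was read at 562 nm. ED50 is the concentration reducing growth by 50%.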

Test [9] deals with 1A9/ptx-10. The test can be described thus: Cytotoxicity against human 1A9/PTX10 cells after 6 days by SRB assay. Format: functional. The conditions noted are these: 1A9/ptx-10, 144 h, read-out: ED50 (the source's name). A digest of the protocol:
as §3

Test [10] concerns A549. The test can be described thus: Cytotoxicity against human A549 cells after 3 days by SRB assay. Format: functional. The conditions noted are these: A549, 72 h, read-out: ED50 (the source's name). A digest of the protocol: as §1
Test [11] relates to MCF7. The test can be described thus: Cytotoxicity against human MCF7 cells after 3 days by SRB assay. The settings on record: MCF7, 72 h, read-out: ED50 (the source's name). Format: functional. A digest of the protocol: as §1
Test [12] concerns KBVIN. The test can be described thus: Cytotoxicity against human KBVIN cells at 20 ug/ml after 3 days by SRB assay. Format: functional, cell-based.
In test [13] the test system is U-87MG ATCC. Nature of the test: Cytotoxicity against human U87MG cells at 20 ug/ml after 3 days by SRB assay. Format: functional, cell-based.
The subject of test [14] is HCT-8. Nature of the test: Cytotoxicity against human HCT8 cells at 20 ug/ml after 3 days by SRB assay. It is filed as functional, cell-based.
Test [15] has as its system 1A9. The test can be described thus: Cytotoxicity against human 1A9 cells at 20 ug/ml after 6 days by SRB assay. It is filed as functional, cell-based.

With `COC(=O)[C@]1(C)CC[C@]2(C)CC[C@]3(C)C4=CC(=O)c5c(cc(O)c(O)c5C)[C@]4(C)CC[C@@]3(C)[C@@H]2C1`, the EC50 is 14.1 mg/L (≈ 29.3 µM) in test [1]; 14.5 mg/L (≈ 30.2 µM) in test [2]; 16.6 mg/L (≈ 34.5 µM) in test [3]; more than 20 mg/L in test [4]; more than 20 mg/L in test [5]; 11.7 mg/L (≈ 24.3 µM) in [6]. The EC50 in [7] came to 12.4 mg/L (≈ 25.8 µM); in [8] it was 10.7 mg/L (≈ 22.3 µM); in test [9] it was 7.1 mg/L (≈ 14.8 µM); in [10], 16.4 mg/L (≈ 34.1 µM); in test [11] it was 12.8 mg/L (≈ 26.6 µM).
As to `CC1(C)CC[C@]2(C)CC[C@]3(C)C(=CC[C@@H]4[C@@]5(C)CC[C@H](O)C(C)(C)C5C(=O)C[C@]43C)[C@H]2C1` (some centres undefined), the EC50 in test [1] amounted to 13.7 mg/L (≈ 31.1 µM); in [2] it was 13 mg/L (≈ 29.5 µM); in test [3] it was 14.7 mg/L (≈ 33.4 µM); in test [4], 6.7 mg/L (≈ 15.2 µM); in [5] it was 15.1 mg/L (≈ 34.3 µM); in test [6], 11.4 mg/L (≈ 25.9 µM). Moreover, the EC50 in [7] came out at 11 mg/L (≈ 25 µM); in test [8], 11.3 mg/L (≈ 25.6 µM); in test [9], 11.2 mg/L (≈ 25.4 µM); in test [10], 13.3 mg/L (≈ 30.2 µM); in test [11] it was 14.6 mg/L (≈ 33.1 µM).
For the compound `CC[C@H](CC[C@@H](C)[C@H]1CC[C@H]2[C@@H]3CC=C4C[C@@H](O)CC[C@]4(C)[C@H]3CC[C@]12C)C(C)C` [BETA-SITOSTEROL], the EC50 in test [1] is more than 20 mg/L; in test [2] it was more than 20 mg/L; in [3], more than 20 mg/L; in test [4] it was more than 20 mg/L; in [5] it was more than 20 mg/L; in test [6], 16.8 mg/L (≈ 40.5 µM). Besides, the EC50 in test [7] is 20 mg/L (≈ 48.2 µM); in test [8], 10.6 mg/L (≈ 25.6 µM); in test [9], 9.5 mg/L (≈ 22.9 µM); in test [10] it was more than 20 mg/L; in [11], more than 20 mg/L.
Take `CC1=C(O)C(=O)C=C2C1=CC=C1[C@@]2(C)CC[C@@]2(C)[C@@H]3C[C@](C)(C(=O)O)CC[C@]3(C)CC[C@]12C` [CELASTROL]: the EC50 is 0.23 mg/L (≈ 0.51 µM) in test [1]; 0.2 mg/L (≈ 0.444 µM) in [2]; 0.34 mg/L (≈ 0.755 µM) in test [3]; 0.22 mg/L (≈ 0.488 µM) in test [4]; 0.27 mg/L (≈ 0.599 µM) in test [5]; 0.091 mg/L (≈ 0.202 µM) in test [6]. The EC50 in test [7] is 0.1 mg/L (≈ 0.222 µM); in [8] it was 0.11 mg/L (≈ 0.244 µM); in [9], 0.11 mg/L (≈ 0.244 µM); in test [10], 0.25 mg/L (≈ 0.555 µM); in test [11], 0.21 mg/L (≈ 0.466 µM).
In the case of `CC(=O)O[C@H]1C(=O)[C@@]2(C)[C@H]([C@H](OC(=O)c3ccccc3)[C@]3(O)C[C@H](OC(=O)[C@H](O)[C@@H](NC(=O)c4ccccc4)c4ccccc4)C(C)=C1C3(C)C)[C@]1(OC(C)=O)CO[C@@H]1C[C@@H]2O` [PACLITAXEL], the EC50 in test [1] was determined as 0.011 mg/L (≈ 0.0129 µM); in test [2], 0.001 mg/L (≈ 0.00117 µM); in [6], 0.002 mg/L (≈ 0.00234 µM); in test [8] it was 0.041 mg/L (≈ 0.048 µM); in [10] it was 0.005 mg/L (≈ 0.00586 µM).
Consider `COC(=O)[C@]1(C)CC[C@]2(C)CC[C@]3(C)C4=CC=C5C(=CC(=O)C(O)=C5C)[C@]4(C)CC[C@@]3(C)[C@@H]2C1` [PRISTIMERIN], for which the EC50 in [1] came to 0.15 mg/L (≈ 0.323 µM); in test [2], 0.1 mg/L (≈ 0.215 µM); in test [3] it was 0.29 mg/L (≈ 0.624 µM); in [4], 0.17 mg/L (≈ 0.366 µM); in test [5], 0.23 mg/L (≈ 0.495 µM); in test [6], 0.1 mg/L (≈ 0.215 µM). Further, the EC50 in test [7] stood at 0.11 mg/L (≈ 0.237 µM); in test [8], 0.11 mg/L (≈ 0.237 µM); in [9], 0.076 mg/L (≈ 0.164 µM); in test [10], 0.31 mg/L (≈ 0.667 µM); in test [11], 0.14 mg/L (≈ 0.301 µM).
In the case of `CC(=O)O[C@H]1[C@@H]2[C@@H](OC(=O)c3ccc(=O)n(C)c3)[C@@]3(OC2(C)C)[C@@](C)([C@@H](OC(C)=O)CC[C@]3(C)O)[C@H]1OC(=O)c1ccccc1` [REISSANTIN A], the EC50 in [1], in test [2], in test [5], in test [6], in test [7] and in [8] was more than 20 mg/L throughout. Besides, the EC50 in test [9], in [10] and in test [11] was more than 20 mg/L in each case. Moreover, the result in test [12] and in [13] was inactive.
Regarding `CC(=O)O[C@H]1[C@@H]2[C@@H](OC(=O)c3ccc(=O)n(C)c3)[C@@]3(OC2(C)C)[C@](C)([C@H]1OC(=O)c1ccccc1)[C@@H](OC(C)=O)[C@@H](OC(=O)c1ccccc1)C[C@]3(C)O` [REISSANTIN B], the EC50 was more than 20 mg/L in test [1]; 11.7 mg/L (≈ 15.7 µM) in test [2]; 17.1 mg/L (≈ 22.9 µM) in [3]; more than 20 mg/L in test [4]; more than 20 mg/L in [5]; 17.1 mg/L (≈ 22.9 µM) in [6]. Also, the EC50 is more than 20 mg/L in [7]; 13.7 mg/L (≈ 18.4 µM) in test [8]; 15.3 mg/L (≈ 20.5 µM) in test [9]; 15.3 mg/L (≈ 20.5 µM) in test [10]; more than 20 mg/L in test [11].
As to `CC(=O)O[C@H]1CC[C@](C)(O)[C@]23OC(C)(C)[C@H]([C@H](O)[C@H](OC(=O)c4ccccc4)[C@]12C)[C@H]3O` [REISSANTIN D], the EC50 in test [2], in test [5], in test [6], in test [7], in test [8] and in test [9] was more than 20 mg/L throughout. The figures for the EC50 in test [10] and in test [11] were more than 20 mg/L and 16.2 mg/L (≈ 36.1 µM), respectively. Also, the outcome in test [14], in [12] and in test [13] was inactive.
As to `CC(=O)O[C@H]1[C@@H]2[C@@H](O)[C@@]3(OC2(C)C)[C@@](C)([C@@H](OC(C)=O)CC[C@]3(C)O)[C@H]1OC(=O)c1ccccc1` [REISSANTIN E], the EC50 in test [1] was more than 20 mg/L; in [2], 14.4 mg/L (≈ 29.4 µM); in test [3], 16.5 mg/L (≈ 33.6 µM); in test [5], more than 20 mg/L; in test [6] it was more than 20 mg/L; in test [7], more than 20 mg/L. The EC50 in [9], in test [10] and in test [11] was more than 20 mg/L in each case. For the same compound, the result in test [13] and in test [15] was inactive.
